High-throughput results: PubChem BioAssay, several laboratories
TRAIL sens C8: sensitizes caspase-8 expressing cells to TRAIL; NB7+C8 cells + TRAIL, ATPlite viability luminescence; inhibition (viability loss, TRAIL sensitization), % at 10 µM; hit rate 1% among 360,000;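 active means compounds causing at least 50% loss of cell viability in the single-dose screen, relative to plate controls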
STAT3 inh-1: STAT3 signaling inhibition | U3A cells, IL-6 STAT3-luciferase reporter, luminescence; host cell line lacks STAT1 | inhibition, % at 5.5 µM | hit rate 0.89% among 190,000 | AID 862;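 active means inhibition above the mean inhibition across all screened compounds plus 3 SD, cut at about 44% in these data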
STAT1 inh: inhibitors of IFN-gamma induced STAT1 signaling | inhibition, % at 5.5 µM | hit rate 0.35% among 200,000 | NIH 3T3 STAT1-luciferase reporter, luminescence;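 active means inhibition above a set limit, the mean inhibition across all tested compounds plus 3 SD, cut at about 34% in these data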
STAT3 activator: STAT3 signaling activation; U3A cells, IL-6 STAT3-luciferase reporter, luminescence; 100% = signal with IL-6 EC80 alone; activation (% of control), % at 5.6 µM; hit rate 0.91% among 190,000; AID 871;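 active means activation above the screen-wide mean of compound activation plus 3 SD, cut at about 130% in these data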
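Material: STAT1-lacking human U3A cells, STAT3 luciferase reporter | Benchmarks: IL-6-only wells as 100% reference | Probe or stimulus: IL-6 (33 ng/mL) | Timing: Compound 1 h, then IL-6 6 h at 37 °C | Detection: Luminescence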
PPC-1+TRAIL kill: kills PPC-1 cancer cells in the presence of TRAIL | PPC-1 cells + TRAIL, ATPLite viability luminescence | cell killing (% activity), % at 4 µM or 5 µM | hit rate 0.41% among 220,000;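 active means cell killing above 50% in the first pass at 4 µM, then a duplicate retest at 5 µM averaging 50% or more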
STAT3 inh-2: confirmation of STAT3 signaling inhibitors; shares compounds with STAT3 inh-1; U3A cells, IL-6 STAT3 luciferase reporter, luminescence; cell line lacks STAT1; inhibition, % at 5.7 µM; hit rate 45% among 1,200; AID 1265;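 active means inhibition above the hit cutoff computed for the primary STAT3 screen, cut at about 44% in these data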
NFkB inh 2: NF-kappaB inhibition in STAT3 inhibitor counter-screen; AID 1308; shares compounds with STAT3 inh-1; hit rate 36% among 1,200; HEK293T NF-kB luciferase reporter, TNF-alpha induced; inhibition, % at 5.7 µM;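 active means inhibition above the mean of solvent-only control wells plus 3 SD, cutoff set per campaign, cut at about 13% in these data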
STAT1 inh STAT3c: inhibits STAT1, counter-screen to STAT3 inhibitors; shares compounds with STAT3 inh-1; hit rate 27% among 1,200; NIH 3T3 STAT1-luciferase reporter, IFN-gamma induced, luminescence; inhibition, % at 5.7 µM; AID 1317;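 active means inhibition above the mean plus 3 SD of solvent-only control wells, limit set per screening run, cut at about 16% in these data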
Large screens that a line does not name were inactive (follow-up assays come after a bar, where shown). Compounds with a hit are over-represented: about 1.8% of the library has one in this group of screens.

CC(C)c1ccc(/C=C/C(=O)NC2=NCCS2)cc1	STAT3 inh-1 68 (no result: TRAIL sens C8) | STAT3 inh-2 inactive | NFkB inh 2 inactive | STAT1 inh STAT3c inactive
C/C(=N\NC(=O)c1ccc(O)cc1)c1ccc2c(c1)OCCO2	none (no result: STAT3 inh-1, STAT1 inh, STAT3 activator, PPC-1+TRAIL kill)
CC[C@@]1(C(=O)OC)N[C@H](CN(C)C(=O)C2CCCCC2)[C@@H]2C(=O)N(Cc3ccccc3)C(=O)[C@@H]21	none (no result: STAT3 inh-1, STAT1 inh, STAT3 activator, PPC-1+TRAIL kill)
C[C@@H]1C(NC(=O)c2ccccc2)CC2CC1C2(C)C (stereo not given in full)	none (no result: STAT3 inh-1, STAT1 inh, STAT3 activator, PPC-1+TRAIL kill)
NC(=O)c1ccccc1N/C=C/C(=O)c1ccccc1	TRAIL sens C8 57, STAT3 inh-1 49 | STAT3 inh-2 inactive | NFkB inh 2 inactive | STAT1 inh STAT3c inactive
CCN1CCN(Cc2ccc(NC(=O)c3ccc(C)c(NC(=O)c4cc(-c5ccc(Br)cc5)n[nH]4)c3)cc2C(F)(F)F)CC1	none (no result: STAT3 inh-1, STAT1 inh, STAT3 activator)
COc1ccc(C(=O)NCC(=O)OCC(=O)NCCC2=CCCCC2)cc1	none
CCc1cc(=O)[nH]c(-n2[nH]c(-c3ccccc3)cc2=O)n1	none
COc1ccc(C2SCC(=O)N2CCc2ccc(OC)c(OC)c2)cc1 (stereo not given)	STAT3 inh-1 45 (no result: PPC-1+TRAIL kill) | STAT3 inh-2 43 | NFkB inh 2 15 | STAT1 inh STAT3c 16
CCCn1c(SCC(=O)NC2CC2)nnc1-c1ccccn1	none (no result: STAT3 inh-1, STAT1 inh, STAT3 activator, PPC-1+TRAIL kill)
O=C(Nc1ccc(Oc2cccnc2)cc1)c1ccc([N+](=O)[O-])cc1	STAT3 inh-1 69 | STAT3 inh-2 65 | NFkB inh 2 23 | STAT1 inh STAT3c inactive
COc1ccc(C(=O)NCCC2=CCCCC2)cc1	STAT3 inh-1 52 | STAT3 inh-2 inactive | NFkB inh 2 inactive | STAT1 inh STAT3c inactive
Cn1cnnc1SC/C(O)=C(\C#N)c1nc2ccccc2[nH]1	none
COc1ccc(N/C=C/C(=O)c2ccc3c(c2)OCO3)cc1OC	none
Oc1ccccc1-c1cc(-c2ccc3c(c2)OCCO3)n[nH]1	TRAIL sens C8 53, STAT3 inh-1 55 | STAT3 inh-2 inactive | NFkB inh 2 inactive | STAT1 inh STAT3c inactive
CCOC(=O)CSc1ccc2ccccc2n1	none
CCN(C(=O)c1ccc(C(C)(C)C)cc1)c1nnc(Cn2nnc3ccccc32)s1	STAT3 inh-1 86 | STAT3 inh-2 85 | NFkB inh 2 31 | STAT1 inh STAT3c inactive
O=C(Nc1ccncc1)c1ccc(-c2ccccc2)cc1	TRAIL sens C8 51, STAT3 inh-1 82 | STAT3 inh-2 77 | NFkB inh 2 inactive | STAT1 inh STAT3c inactive
COc1cccc(NC(=O)C2(C)CCN2Cc2ccccc2OC(F)F)c1 (stereo not given)	none (no result: STAT3 inh-1, STAT1 inh, STAT3 activator, PPC-1+TRAIL kill)
Cc1cnc(C(=O)N2CCc3c([nH]c4ccccc34)C2c2ccc(F)cc2)cn1 (stereo not given)	none
O=C(Cc1ccccc1)Nc1scc(-c2ccccc2)c1C(=O)N1CCOCC1	none
NC(=O)c1c(-c2ccc(Cl)cc2Cl)csc1NC(=O)Cc1ccccc1	STAT3 inh-1 44 | STAT3 inh-2 72 | NFkB inh 2 23 | STAT1 inh STAT3c inactive
CC(C)NC(=O)C1(C)CCN1C(=O)c1ccc2c(c1)OCO2 (stereo not given)	none (no result: STAT3 inh-1, STAT1 inh, STAT3 activator, PPC-1+TRAIL kill)
CC(=O)OCC1=C[C@@H]2OC(=O)C3=CO[C@@H](O[C@@H]4O[C@H](CO)[C@@H](O)[C@H](O)[C@H]4O)[C@H]1[C@@H]32	none (no result: STAT3 inh-1, STAT1 inh, STAT3 activator, PPC-1+TRAIL kill)
COc1cccc(CN(C)C(=O)c2cc(COc3ccc4ncccc4c3)on2)c1	STAT3 inh-1 74, STAT1 inh 35 | STAT3 inh-2 64 | NFkB inh 2 18 | STAT1 inh STAT3c 19
Cc1cc2nc(N3C(=O)CNC3=S)sc2cc1C	TRAIL sens C8 57, STAT3 inh-1 48 | STAT3 inh-2 inactive | NFkB inh 2 inactive | STAT1 inh STAT3c inactive
CCc1ccc(OCc2nc(-c3ccccn3)no2)c(Br)c1	TRAIL sens C8 55, STAT3 inh-1 56 | STAT3 inh-2 inactive | NFkB inh 2 inactive | STAT1 inh STAT3c inactive
COc1ccc2[nH]c3c(c2c1)CCn1c-3nc2ccccc2c1=O	STAT3 inh-1 51 | STAT3 inh-2 inactive | NFkB inh 2 inactive | STAT1 inh STAT3c inactive
